Test results taken from ChEMBL document CHEMBL4342460, “1-(2'-Bromobenzyl)-6,7-dihydroxy-N-methyl-tetrahydroisoquinoline and 1,2-Demethyl-nuciferine as Agonists in Human D2 Dopamine Receptors” (J Nat Prod, 2020).
Active and inactive are the calls of the source. The rule behind the calls is not given here.

How the values were obtained:
D(2) dopamine receptor [1] = biological target: T1, D(2) dopamine receptor (Homo sapiens, UniProt P14416); assay: Displacement of [3H]spiperone from human D2S receptor expressed in CHO-K1 cells by radioligand competitive binding analysis; format: cell-based
T1 sequence (P14416 whole entry): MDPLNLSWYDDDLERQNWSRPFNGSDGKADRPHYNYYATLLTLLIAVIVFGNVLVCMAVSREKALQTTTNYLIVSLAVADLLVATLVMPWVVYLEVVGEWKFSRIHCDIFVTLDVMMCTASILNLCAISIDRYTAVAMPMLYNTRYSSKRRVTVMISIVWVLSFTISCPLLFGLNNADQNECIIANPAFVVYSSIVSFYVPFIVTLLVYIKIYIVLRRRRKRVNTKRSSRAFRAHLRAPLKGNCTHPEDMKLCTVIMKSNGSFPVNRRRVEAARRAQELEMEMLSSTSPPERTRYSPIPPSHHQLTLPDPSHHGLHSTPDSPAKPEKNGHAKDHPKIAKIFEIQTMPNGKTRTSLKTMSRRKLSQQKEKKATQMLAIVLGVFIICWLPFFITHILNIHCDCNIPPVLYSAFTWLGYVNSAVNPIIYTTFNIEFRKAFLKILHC

[2] = Displacement of [3H]spiperone from human D4.2 receptor expressed in CHO-K1 cells by radioligand competitive binding analysis; format: cell-based
Outline: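 Competition for [3H]-spiperone on membranes from CHO-K1 cells stably expressing human D4.2 receptor, with nonspecific binding set by 25 μM haloperidol. Six concentrations run, from 1 nM to 100 μM or 0.1 nM to 10 μM. Curves fitted to a single-site model, and Ki derived using radioligand concentration and Kd from saturation binding. Clozapine reference. n = 2, mean SEM.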

D(2) dopamine receptor [3] = biological target: T1, D(2) dopamine receptor; assay: (§1) Agonist activity at human D2S receptor expressed in CHOK1 cells assessed as inhibition of forskolin induced cAMP production preincubated for 10 mins followed by forskolin addition and measured after 5 mins by HTRF assay relative to control; format: functional, cell-based
D(2) dopamine receptor [4] = biological target: T1, D(2) dopamine receptor; assay: as §1, with “production by measuring Emax for cAMP accumulation at 10 uM” for “production”, “quinpirole (reference value: 98.8 +/- 0.6%)” for “control”; format: functional, cell-based
Outline: (§2)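 CHO-K1 cells stably transfected with human D2S cDNA, kept in 500 μg/mL G418. Cells in stimulation buffer with 500 μM IBMX took compound for 10 min at 37 °C, then forskolin (10 μM) for 5 min. Intracellular cAMP read by HTRF. Efficacy is percent of maximal quinpirole response. Basal cAMP from wells lacking compound, quinpirole and forskolin. n = 3−4 independent experiments in triplicate, mean SEM.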

CHO-K1 = assay: Displacement of [3H]spiperone from human D4.2 receptor expressed in CHO-K1 cells at 10 uM by radioligand competitive binding analysis relative to control; format: cell-based
Outline: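 Membranes from CHO-K1 cells stably expressing human D4.2 receptor. Radioligand [3H]-spiperone. Nonspecific binding defined with 25 μM haloperidol. […] Clozapine served as reference competitor. n = 2, mean SEM.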

D(2) dopamine receptor [5] = biological target: T1, D(2) dopamine receptor; assay: Agonist activity at human D2S receptor expressed in CHOK1 cells assessed as inhibition of forskolin induced cAMP production at 10 uM preincubated for 10 mins followed by forskolin addition and measured after 5 mins in presence of low concentration of quinpirole by HTRF assay; format: functional, cell-based
Outline: (§3)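 CHO-K1 cells stably transfected with human D2S (short isoform) cDNA. Test compound (10 μM) was added at the same time as quinpirole (10 pM to 100 μM). Cells were in stimulation buffer with 500 μM IBMX for 10 min at 37 °C, then 10 μM forskolin for 5 min. cAMP was read by HTRF, with basal wells lacking all additions. n = 3−4 independent experiments, in triplicate.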

D(2) dopamine receptor [6] = biological target: T1, D(2) dopamine receptor; assay: Agonist activity at human D2S receptor expressed in CHOK1 cells assessed as inhibition of forskolin induced cAMP production by measuring Emax for cAMP accumulation at 100 uM preincubated for 10 mins followed by forskolin addition and measured after 5 mins by HTRF assay relative to quinpirole; format: functional, cell-based; outline: as §2
D(3) dopamine receptor = D(3) dopamine receptor (Homo sapiens, UniProt P35462); assay: Displacement of [3H]spiperone from human D3 receptor expressed in CHO-K1 cells by radioligand competitive binding analysis; format: cell-based
Sequence of D(3) dopamine receptor (P35462 whole entry): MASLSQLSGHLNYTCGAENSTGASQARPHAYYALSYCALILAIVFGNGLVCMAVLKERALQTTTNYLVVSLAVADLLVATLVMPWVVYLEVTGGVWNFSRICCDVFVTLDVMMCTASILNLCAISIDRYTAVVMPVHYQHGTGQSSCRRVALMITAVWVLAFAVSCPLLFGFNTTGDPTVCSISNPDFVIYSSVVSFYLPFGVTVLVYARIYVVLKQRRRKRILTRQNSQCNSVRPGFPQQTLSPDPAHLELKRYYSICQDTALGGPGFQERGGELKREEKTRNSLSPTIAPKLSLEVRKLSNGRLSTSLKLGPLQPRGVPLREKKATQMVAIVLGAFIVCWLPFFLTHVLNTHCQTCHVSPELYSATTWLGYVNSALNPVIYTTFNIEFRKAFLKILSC

D(2) dopamine receptor [7] = biological target: T1, D(2) dopamine receptor; assay: Antagonist activity at human D2S receptor expressed in CHOK1 cells assessed as suppression of quinpirole-induced inhibition of forskolin induced cAMP production at 10 uM preincubated for 10 mins followed by forskolin addition and measured after 5 mins in presence of 100 nM quinpirole by HTRF assay relative to quinpirole EC50; format: functional, cell-based; outline: as §3

SMILES	Ki (D(2) dopamine receptor [1]) [nM]	Activity [2]	Ki [2] [nM]	pKi [2]	EC50 (D(2) dopamine receptor [3]) [nM]	Emax (D(2) dopamine receptor [4]) [%]	inhibition (CHO-K1) [%]	Activity (D(2) dopamine receptor [5])	Emax (D(2) dopamine receptor [6]) [%]	Activity (D(3) dopamine receptor)	Ki (D(3) dopamine receptor) [nM]	fold change (FC) (D(2) dopamine receptor [7])
CN1CCc2cc(O)c(O)cc2C1Cc1ccccc1Br (stereo not drawn)	286	Dose-dependent effect	13.8	7.86	2950	31.9	96	Active	48.4	Dose-dependent effect	197	35
CN1CCc2cc(O)c(O)c3c2C1Cc1ccccc1-3 (stereo not drawn)		Dose-dependent effect	551	6.26		50.7	73		92.7	Dose-dependent effect	838	
CN1CCN(C2=Nc3cc(Cl)ccc3Nc3ccccc32)CC1 [CLOZAPINE]			56.9	7.25			96					
